Assays:
Metabolic stability = assay type: in vitro ADME; conditions: in words
[1] = system: MLL leukemia patient samples; experiment: Methylcellulose colony forming assay, MLL leukemia primary patient samples; assay type: cell-based, human; conditions: at submicromolar or low micromolar concentrations, 14 days
In short: (§1)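 Primary cells (peripheral blood mononuclear, thawed) were pre-cultured 24 hr in RPMI-1640 with 10% FBS, 1% penicillin/streptomycin, 10 ng/mL human IL-3 and 10 ng/mL IL-6 plus SCF. They were then plated in duplicate at 7.5–15 × 10^4 cells in cytokine-supplemented methylcellulose containing test compound or DMSO. Incubation was 14 days at 37 °C, 5% CO2, followed by iodonitrotetrazolium chloride staining. Colony counts were normalized to DMSO; mean ± SD, n = 2.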

menin = target: T1, menin (Homo sapiens, UniProt O00255); experiment: Isothermal Titration Calorimetry, binding to menin; conditions: in words
T1 sequence (O00255 1-610): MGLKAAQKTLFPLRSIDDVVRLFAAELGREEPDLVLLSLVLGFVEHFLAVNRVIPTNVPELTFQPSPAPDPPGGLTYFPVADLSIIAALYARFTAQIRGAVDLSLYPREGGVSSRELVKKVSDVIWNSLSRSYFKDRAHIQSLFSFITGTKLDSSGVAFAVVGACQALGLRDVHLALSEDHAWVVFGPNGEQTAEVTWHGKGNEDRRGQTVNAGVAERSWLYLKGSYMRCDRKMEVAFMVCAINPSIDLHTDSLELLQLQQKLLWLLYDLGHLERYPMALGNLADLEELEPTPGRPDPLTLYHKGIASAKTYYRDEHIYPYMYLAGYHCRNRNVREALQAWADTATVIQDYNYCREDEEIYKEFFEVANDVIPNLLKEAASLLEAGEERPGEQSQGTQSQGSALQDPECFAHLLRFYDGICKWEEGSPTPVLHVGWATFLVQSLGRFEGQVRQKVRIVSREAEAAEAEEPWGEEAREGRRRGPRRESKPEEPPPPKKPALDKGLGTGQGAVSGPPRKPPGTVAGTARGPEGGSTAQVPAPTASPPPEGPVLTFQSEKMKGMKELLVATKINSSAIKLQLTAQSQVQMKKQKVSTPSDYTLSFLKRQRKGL

[2] = system: murine bone marrow cells (BMC) transformed with the MLL-AF9 oncogene; experiment: MTT cell viability assay, MLL-AF9 transformed BMCs; assay type: cell-based; conditions: read-out: half-maximal growth inhibitory concentration (GI50); after 7 days of treatment
In short: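 Leukemia cells were plated and exposed to a test compound titration or 0.25% DMSO at 37 °C for 7 days. On day 4, media was changed, viable cell numbers were reset to the starting density and compound was re-supplied. Viability was read by MTT absorbance at 570 nm from titration curves. n = 4, mean ± SD.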

[3] = system: MV4;11 human MLL leukemia cells; conditions: for inhibition of tumor growth: once daily i.p., MI-503 60 mg/kg, MI-463 35 mg/kg, in words
MLL-AF9 leukemia = experiment: Bone marrow transplantation model of murine MLL-AF9 leukemia; assay type: in vivo; conditions: for increase of median survival: MI-463 50 mg/kg, MI-503 80 mg/kg, twice daily oral gavage, 10 days
[4] = Tolerability in normal C57BL/6 mice; assay type: in vivo; conditions: 10 days, twice daily oral gavage
In short: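 Normal C57BL/6 mice received test compound or vehicle by oral gavage twice daily for 10 days, the same regimen as the leukemia survival studies. Body weight, organ weight and tissue damage were assessed afterwards.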

[5] = Pharmacokinetic studies in mice; assay type: in vivo; conditions: single intravenous or oral dose
[6] = system: human leukemia cell lines without MLL translocations; experiment: MTT assay, human leukemia cell lines without MLL translocations; assay type: cell-based; conditions: in words
In short: (§2)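 Cells were plated with test compound or 0.25% DMSO and kept at 37 °C for 7 days. At day 4 the media was changed, viable cell numbers were reset to the starting density and compound was re-added. Read-out was MTT with absorbance at 570 nm, from titration curves. Mean ± SD, n = 4. Non-MLL lines were HL-60, NB4 and Jurkat; murine bone marrow cells were Hoxa9/Meis1-transformed.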

[7] = system: MV4;11 human leukemia cells expressing MLL-AF4; experiment: Long term viability study in MV4; assay type: cell-based; conditions: MV4;11, at day 10, first treatment phase
In short: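 Cycle of 10 days exposure to test compound at several concentrations, 10 days wash-out without compound, then 10 further days of re-treatment. Viable cell numbers were normalized to the DMSO control. Values are means of duplicates ± SD. The day-10 read-out is taken from the first exposure phase.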

[8] = target: T2, menin-MLL-AF9 interaction (Homo sapiens, UniProt O00255); experiment: Co-immunoprecipitation in HEK293 cells transfected with MLL-AF9; assay type: cell-based; conditions: at sub-micromolar concentrations
T2 sequence (O00255 1-610): T1 sequence (O00255 1-610)

[9] = system: control AML patient samples; assay type: cell-based, human; conditions: except at the highest concentration (6 μM) in the AML-9571 sample
In short: as §1

[10] = system: BMCs transformed with the Hoxa9/Meis1 oncogenes (HM-2); experiment: MTT cell viability assay, Hoxa9/Meis1 transformed BMCs; assay type: cell-based, murine; conditions: HM-2 BMCs, 7 days
In short: as §2

[11] = system: MLL leukemia patient samples; experiment: Cell viability assay in primary MLL leukemia patient samples; assay type: cell-based, human; conditions: 7 days of treatment, in words
In short: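 Primary AML cells (mononuclear cells from peripheral blood, isolated by density gradient and red cell lysis, frozen in 10% DMSO) were exposed to test compound or 0.25% DMSO vehicle for 7 days. Stains were anti-human CD45, CD34 and CD38, then Annexin V and 7-AAD, with ≥2 × 10^5 events per sample by flow cytometry. Annexin V/7-AAD double negative cells counted as viable, shown as % of DMSO. Blasts were hCD45+. Mean ± SD, n = 2.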

SMILES | metabolic stability (Metabolic stability) | reduction in colony number [1] | binding affinity to menin (menin) | GI50 [2] [nM] | reduction in MV4;11 tumor volume ([3]; 60 mg/kg once daily i.p.) | inhibition of tumor growth [3] | increase of median survival (MLL-AF9 leukemia) | body weight, organ weight, tissue damage [4] | oral bioavailability [5] | growth suppressive activity [6] | GI50 [7] [nM] | inhibition of the menin-MLL-AF9 interaction [8] | effect on colony formation [9] | effect on cell growth inhibition [10] | effect on cell growth and blast population [11] | body weight loss / tolerability (MLL-AF9 leukemia; MLL-AF9 leukemia mice, 10 days of treatment, twice daily p.o.)
CC1(C)CN=C(N2CCN(c3ncnc4sc(CC(F)(F)F)cc34)CC2)S1 [MI-2-2] | very poor | – | – | – | – | – | – | – | – | – | – | – | – | – | – | –
Cc1c(CN2CCC(Nc3ncnc4sc(CC(F)(F)F)cc34)CC2)ccc2c1cc(C#N)n2Cc1cn[nH]c1 [MI-503] | – | over 50% | low nanomolar | 220 | over 80% | strong inhibition | ~ 45% | no decrease in body weight, organ weight or tissue damage | 75% | only a minimal effect | 200 | effectively inhibit | little effect | no effect | – | –
Cc1c(CN2CCC(Nc3ncnc4sc(CC(F)(F)F)cc34)CC2)ccc2[nH]c(C#N)cc12 [MI-463] | – | over 50% | – | – | – | strong inhibition | ~ 70% | no decrease in body weight, organ weight or tissue damage | ~ 45% | only a minimal effect | – | – | little effect | no effect | marked decrease | no significant body weight loss

From publication PMC4415852 (Cancer cell, 2015)
